Molecules are shown by their SMILES. Active and inactive are the calls of the source. No cut-off for these calls is given here.

Experiment [1] deals with Dual specificity mitogen-activated protein kinase kinase 1 (Homo sapiens) (UniProt Q02750). In words: Inhibition of recombinant human MKK1 (2 to 393 residues) expressed in Escherichia coli assessed as remaining activity at 1 uM using MBP as substrate incubated for 30 mins in presence of [gamma-33P]ATP by filter binding method relative to control. In a few lines: (§1)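 Kinase panel run robotically at 21 °C for 30 min, linear in time and enzyme. […] Compound tested at 1 or 10 µM. Activity given as percentage of incubations without compound, mean of triplicates ± S.D.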

Experiment [2] concerns the target Serine/threonine-protein kinase 26 (Homo sapiens) (UniProt Q9P289). In words: Inhibition of recombinant human N-terminal His6-tagged MST4 (1 to 416 residues) expressed in baculovirus infected Sf21 cells assessed as remaining activity at 10 uM using MBP as substrate incubated for 30 mins in presence of [gamma-33P]ATP by filter binding method relative to control.

In experiment [3] the target is T1, mTORC2 (Homo sapiens) (UniProt P42345+Q6R327+Q9BVC4+Q9BPZ7). The conditions noted are these: HEK293, dose 30-1000 nM, time 30.0 min.
Experiment [4] has as its target T1, mTORC2 (Homo sapiens). The conditions noted are these: HEK293, dose 30-1000 nM, time 30.0 min. This is another data set of the same source.
For experiment [5], the target named is Tyrosine-protein kinase Yes (Homo sapiens) (UniProt P07947). In words: Inhibition of recombinant human N-terminal His6-tagged YES1 (1 to 543 residues) expressed in baculovirus infected Sf21 cells assessed as remaining activity at 10 uM using Poly(Glu,Tyr) as substrate incubated for 30 mins in presence of [gamma-33P]ATP by filter binding assay relative to control. The gist of the method:
(§2)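 Radiometric panel assay run robotically at 21 °C for 30 min, linear in time and enzyme. […] Activity is expressed as percentage of the compound-omitted control, averaged from triplicates ± S.D.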

Experiment [6] addresses Casein kinase I isoform delta (Homo sapiens) (UniProt P48730). In words: Inhibition of recombinant human N-terminal GST-tagged CK1delta (1 to 415 residues) expressed in Escherichia coli assessed as remaining activity at 10 uM using RRKDLHDDEEDEAMSITA as substrate incubated for 30 mins in presence of [gamma-33P]ATP by filter binding method relative to control. In a few lines: (§3)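 Robotic radiometric panel assay, 30 min at room temperature (21 °C), with 10 mM magnesium acetate. […] Compound at 1 or 10 µM. Residual activity expressed relative to compound-free control; triplicate average ± S.D.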

The target in experiment [7] is Serine/threonine-protein kinase PLK1 (Homo sapiens) (UniProt P53350). In words: Inhibition of recombinant human N-terminal His6-tagged PLK1 (1 to 603 residues) expressed in baculovirus infected Sf21 cells assessed as remaining activity at 1 uM using ISDELMDATFADQEAKKK as substrate incubated for 30 mins in presence of [gamma-33P]ATP by filter binding method relative to control. In a few lines:
as §2

For experiment [8], the target named is Mitogen-activated protein kinase 13 (Homo sapiens) (UniProt O15264). In words: Inhibition of recombinant human GST-tagged P38delta (1 to 365 residues) expressed in Escherichia coli assessed as remaining activity at 1 uM using MBP as substrate incubated for 30 mins in presence of [gamma-33P]ATP by filter binding method relative to control. The gist of the method: as §1

For experiment [9], the target named is Protein kinase C zeta type (Homo sapiens) (UniProt Q05513). In words: Inhibition of recombinant human N-terminal His6-tagged PKCzeta (2 to 592 residues) expressed in baculovirus infected Sf21 cells assessed as remaining activity at 1 uM using ERMRPRKRQGSVRRV as substrate incubated for 30 mins in presence of [gamma-33P]ATP by filter binding method relative to control.

The subject of experiment [10] is HEK293. In words: Inhibition of PI3K in IGF1-stimulated HEK293 cells assessed as reduction in IGF1-stimulated PtdIns(3,4,5)P3 production at 1 uM pre incubated for 30 mins followed by IGF1-stimulation for 10 mins. Type of experiment: cell-based. The conditions noted are these: Homo sapiens.
The target in experiment [11] is mTORC1 (Homo sapiens) (UniProt P42345+Q8N122+Q9BVC4). The conditions noted are these: HEK293, dose 30-1000 nM, time 30.0 min.
Experiment [12] addresses Ribosomal protein S6 kinase alpha-5 (Homo sapiens) (UniProt O75582). In words: Inhibition of recombinant human His6-tagged MSK1 (2 to 802 residues) expressed in baculovirus infected Sf21 cells assessed as remaining activity at 1 uM using GRPRTSSFAEGKK as substrate incubated for 30 mins in presence of [gamma-33P]ATP by filter binding method relative to control. The gist of the method: as §3

In experiment [13] the target is Casein kinase II subunit alpha (Homo sapiens) (UniProt P68400). In words: Inhibition of recombinant human N-terminal His6-tagged CK2alpha1 (2 to 391 residues) expressed in Escherichia coli assessed as remaining activity at 1 uM using RRRDDDSDDD as substrate incubated for 30 mins in presence of [gamma-33P]ATP by filter binding method relative to control. In a few lines: as §2

The target of experiment [14] is T1, mTORC2 (Homo sapiens). The conditions noted are these: HEK293, dose 100-1000 nM, time 12-48 hrs.
For experiment [15], the target named is Mitogen-activated protein kinase 3 (Homo sapiens) (UniProt P27361). In words: Inhibition of recombinant human N-terminal GST-tagged ERK1 (2 to 379 residues) expressed in Escherichia coli assessed as remaining activity at 10 uM using MBP as substrate incubated for 30 mins in presence of [gamma-33P]ATP by filter binding method relative to control. In a few lines:
as §1

Experiment [16] concerns the target Tyrosine-protein kinase SYK (Homo sapiens) (UniProt P43405). In words: Inhibition of recombinant human N-terminal His6-tagged SYK (1 to 635 residues) expressed in baculovirus infected Sf21 cells assessed as remaining activity at 10 uM using Poly (Glu,Tyr) as substrate incubated for 30 mins in presence of [gamma-33P]ATP by filter binding assay relative to control.

Experiment [17] deals with Serine/threonine-protein kinase PAK 6 (Homo sapiens) (UniProt Q9NQU5). In words: Inhibition of recombinant human N-terminal GST-tagged PAK6 (2 to 681 residues) expressed in Escherichia coli assessed as remaining activity at 10 uM using RRRLSFAEPG as substrate incubated for 30 mins in presence of [gamma-33P]ATP by filter binding method relative to control. The gist of the method: (§4)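 Panel assays were run for 30 min at 21 °C, within the linear range for time and enzyme. […] Results are percent activity remaining relative to compound-free control, averaged from triplicate ± S.D.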

Experiment [18] deals with cAMP-dependent protein kinase catalytic subunit alpha (Homo sapiens) (UniProt P17612). In words: Inhibition of recombinant human N-terminal GST-tagged PKAalpha (2 to 351 residues) expressed in Escherichia coli assessed as remaining activity at 1 uM using Kemptide as substrate incubated for 30 mins in presence of [gamma-33P]ATP by filter binding method relative to control. In a few lines:
as §4

The target of experiment [19] is MAP/microtubule affinity-regulating kinase 3 (Homo sapiens) (UniProt P27448). In words: Inhibition of recombinant human N-terminal His6-tagged MARK3 (2 to 729 residues) expressed in baculovirus infected Sf21 cells assessed as remaining activity at 10 uM using CHKtide as substrate incubated for 30 mins in presence of [gamma-33P]ATP by filter binding method relative to control.
Sequence of MAP/microtubule affinity-regulating kinase 3 (Homo sapiens) (P27448 whole entry, looked up, the tested form may be a part): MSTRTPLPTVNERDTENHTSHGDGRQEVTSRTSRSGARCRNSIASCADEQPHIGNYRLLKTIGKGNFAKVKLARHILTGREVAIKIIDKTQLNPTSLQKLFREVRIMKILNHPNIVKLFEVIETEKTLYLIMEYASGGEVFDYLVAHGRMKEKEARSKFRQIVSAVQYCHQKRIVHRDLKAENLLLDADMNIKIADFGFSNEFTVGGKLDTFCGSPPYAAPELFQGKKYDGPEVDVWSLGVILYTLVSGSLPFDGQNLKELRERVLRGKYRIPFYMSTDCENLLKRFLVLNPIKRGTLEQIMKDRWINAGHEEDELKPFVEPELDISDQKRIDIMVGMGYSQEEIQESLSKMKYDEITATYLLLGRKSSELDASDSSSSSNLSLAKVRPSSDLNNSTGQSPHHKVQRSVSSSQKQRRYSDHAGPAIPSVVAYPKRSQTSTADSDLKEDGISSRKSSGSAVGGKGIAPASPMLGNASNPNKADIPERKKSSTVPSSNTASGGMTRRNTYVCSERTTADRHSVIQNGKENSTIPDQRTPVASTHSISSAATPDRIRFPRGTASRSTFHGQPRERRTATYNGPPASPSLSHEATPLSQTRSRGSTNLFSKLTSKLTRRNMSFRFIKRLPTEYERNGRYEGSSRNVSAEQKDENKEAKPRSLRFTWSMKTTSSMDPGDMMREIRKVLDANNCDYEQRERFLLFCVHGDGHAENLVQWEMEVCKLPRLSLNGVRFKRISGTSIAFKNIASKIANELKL

Sequence of Mitogen-activated protein kinase 3 (Homo sapiens) (P27361 whole entry, the tested form may be a part): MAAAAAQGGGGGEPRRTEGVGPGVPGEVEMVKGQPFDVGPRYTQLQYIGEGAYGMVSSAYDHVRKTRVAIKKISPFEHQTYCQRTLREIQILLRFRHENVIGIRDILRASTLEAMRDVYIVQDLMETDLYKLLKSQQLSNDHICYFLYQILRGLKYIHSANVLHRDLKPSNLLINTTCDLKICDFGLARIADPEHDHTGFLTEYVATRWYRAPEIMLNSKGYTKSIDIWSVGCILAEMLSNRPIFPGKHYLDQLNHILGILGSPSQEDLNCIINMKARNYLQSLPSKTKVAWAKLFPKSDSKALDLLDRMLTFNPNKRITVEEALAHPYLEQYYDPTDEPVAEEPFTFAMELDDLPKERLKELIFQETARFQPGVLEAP
Sequence of Ribosomal protein S6 kinase alpha-5 (Homo sapiens) (O75582 whole entry, looked up, the tested form may be a part): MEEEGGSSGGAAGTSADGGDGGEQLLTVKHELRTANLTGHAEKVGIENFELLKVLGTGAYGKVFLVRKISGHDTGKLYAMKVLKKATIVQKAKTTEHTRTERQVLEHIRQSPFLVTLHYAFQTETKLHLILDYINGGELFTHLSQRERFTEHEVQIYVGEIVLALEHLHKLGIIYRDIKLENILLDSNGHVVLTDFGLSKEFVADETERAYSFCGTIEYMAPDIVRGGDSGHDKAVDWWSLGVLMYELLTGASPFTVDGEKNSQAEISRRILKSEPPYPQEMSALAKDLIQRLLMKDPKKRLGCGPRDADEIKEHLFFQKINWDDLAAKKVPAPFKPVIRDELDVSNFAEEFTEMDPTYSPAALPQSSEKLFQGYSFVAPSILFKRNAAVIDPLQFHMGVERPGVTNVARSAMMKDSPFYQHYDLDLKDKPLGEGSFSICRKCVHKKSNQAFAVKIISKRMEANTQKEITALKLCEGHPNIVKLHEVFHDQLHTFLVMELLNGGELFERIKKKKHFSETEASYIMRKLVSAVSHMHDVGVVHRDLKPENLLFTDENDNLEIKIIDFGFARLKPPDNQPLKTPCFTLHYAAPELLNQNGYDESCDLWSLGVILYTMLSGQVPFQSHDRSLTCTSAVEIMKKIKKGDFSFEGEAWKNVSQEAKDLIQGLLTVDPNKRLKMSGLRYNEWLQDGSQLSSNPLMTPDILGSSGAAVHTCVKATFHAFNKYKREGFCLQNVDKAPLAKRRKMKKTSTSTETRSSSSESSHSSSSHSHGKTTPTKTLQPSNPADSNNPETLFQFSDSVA
Sequence of Protein kinase C zeta type (Homo sapiens) (Q05513 whole entry, the tested form may be a part): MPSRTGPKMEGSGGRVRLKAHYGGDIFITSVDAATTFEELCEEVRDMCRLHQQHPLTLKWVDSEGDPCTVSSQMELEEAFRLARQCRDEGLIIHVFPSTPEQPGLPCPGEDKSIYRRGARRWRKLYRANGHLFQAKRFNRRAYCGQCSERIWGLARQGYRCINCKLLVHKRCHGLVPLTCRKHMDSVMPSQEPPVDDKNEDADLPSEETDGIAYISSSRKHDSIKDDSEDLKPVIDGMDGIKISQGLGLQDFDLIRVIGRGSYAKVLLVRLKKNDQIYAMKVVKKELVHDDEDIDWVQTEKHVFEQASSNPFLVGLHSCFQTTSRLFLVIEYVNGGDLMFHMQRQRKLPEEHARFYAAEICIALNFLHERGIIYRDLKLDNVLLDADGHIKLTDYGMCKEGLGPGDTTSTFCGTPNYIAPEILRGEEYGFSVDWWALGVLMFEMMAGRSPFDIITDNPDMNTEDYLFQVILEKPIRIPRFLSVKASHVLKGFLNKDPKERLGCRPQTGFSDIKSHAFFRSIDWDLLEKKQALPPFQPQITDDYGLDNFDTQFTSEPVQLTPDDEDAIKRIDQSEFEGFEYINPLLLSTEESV
Sequence of Serine/threonine-protein kinase 26 (Homo sapiens) (Q9P289 2-416 limits assumed): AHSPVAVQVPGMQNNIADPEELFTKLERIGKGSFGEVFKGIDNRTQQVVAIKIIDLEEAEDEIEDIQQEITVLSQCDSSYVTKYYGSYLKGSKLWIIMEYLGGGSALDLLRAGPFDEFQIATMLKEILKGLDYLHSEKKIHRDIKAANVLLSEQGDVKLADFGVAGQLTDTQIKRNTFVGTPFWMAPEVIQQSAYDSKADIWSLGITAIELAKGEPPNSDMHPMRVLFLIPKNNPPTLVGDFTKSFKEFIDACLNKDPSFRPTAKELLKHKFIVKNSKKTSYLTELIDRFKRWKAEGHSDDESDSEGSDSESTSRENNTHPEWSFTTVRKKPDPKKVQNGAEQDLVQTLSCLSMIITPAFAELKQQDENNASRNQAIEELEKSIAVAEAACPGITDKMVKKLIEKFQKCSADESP
Sequence of Dual specificity mitogen-activated protein kinase kinase 1 (Homo sapiens) (Q02750 whole entry, the tested form may be a part): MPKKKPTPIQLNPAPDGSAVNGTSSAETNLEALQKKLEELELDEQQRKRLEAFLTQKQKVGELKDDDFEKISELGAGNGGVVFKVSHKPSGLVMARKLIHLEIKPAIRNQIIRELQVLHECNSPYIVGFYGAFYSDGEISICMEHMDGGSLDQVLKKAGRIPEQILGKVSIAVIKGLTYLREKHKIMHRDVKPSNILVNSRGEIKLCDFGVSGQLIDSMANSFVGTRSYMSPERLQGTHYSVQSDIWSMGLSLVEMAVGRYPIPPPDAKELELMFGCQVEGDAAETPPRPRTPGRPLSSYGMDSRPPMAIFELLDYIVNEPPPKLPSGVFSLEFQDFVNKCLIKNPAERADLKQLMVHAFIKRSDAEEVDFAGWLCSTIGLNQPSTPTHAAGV
Sequence of Casein kinase II subunit alpha (Homo sapiens) (P68400 whole entry, looked up, the tested form may be a part): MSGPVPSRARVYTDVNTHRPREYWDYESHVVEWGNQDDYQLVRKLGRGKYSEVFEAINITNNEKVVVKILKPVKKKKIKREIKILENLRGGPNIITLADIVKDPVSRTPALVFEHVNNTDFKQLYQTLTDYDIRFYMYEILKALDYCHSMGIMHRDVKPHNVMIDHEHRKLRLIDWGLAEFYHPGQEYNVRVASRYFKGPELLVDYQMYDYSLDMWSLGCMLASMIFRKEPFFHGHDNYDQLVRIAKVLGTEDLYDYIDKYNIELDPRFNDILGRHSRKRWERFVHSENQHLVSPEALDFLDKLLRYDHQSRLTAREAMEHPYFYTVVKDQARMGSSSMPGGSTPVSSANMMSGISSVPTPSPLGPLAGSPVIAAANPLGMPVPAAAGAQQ
Sequence of Serine/threonine-protein kinase PAK 6 (Homo sapiens) (Q9NQU5 whole entry, looked up, the tested form may be a part): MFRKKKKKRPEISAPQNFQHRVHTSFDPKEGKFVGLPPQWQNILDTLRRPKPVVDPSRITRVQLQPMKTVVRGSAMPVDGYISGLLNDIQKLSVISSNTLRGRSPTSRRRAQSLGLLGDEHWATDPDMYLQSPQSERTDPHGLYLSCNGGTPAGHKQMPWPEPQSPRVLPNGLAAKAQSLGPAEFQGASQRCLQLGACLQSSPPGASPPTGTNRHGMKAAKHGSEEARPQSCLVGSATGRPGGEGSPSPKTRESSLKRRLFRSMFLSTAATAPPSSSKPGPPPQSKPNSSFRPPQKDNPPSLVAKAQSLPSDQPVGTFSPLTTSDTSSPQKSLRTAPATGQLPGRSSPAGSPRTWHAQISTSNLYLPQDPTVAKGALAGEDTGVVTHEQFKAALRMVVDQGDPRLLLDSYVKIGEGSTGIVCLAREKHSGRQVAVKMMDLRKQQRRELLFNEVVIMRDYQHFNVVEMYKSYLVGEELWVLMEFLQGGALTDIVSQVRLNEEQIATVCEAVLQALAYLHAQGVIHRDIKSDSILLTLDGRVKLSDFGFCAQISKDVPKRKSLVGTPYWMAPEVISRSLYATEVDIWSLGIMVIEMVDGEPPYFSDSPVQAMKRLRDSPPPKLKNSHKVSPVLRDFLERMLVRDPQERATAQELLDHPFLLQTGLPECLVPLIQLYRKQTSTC
Sequence of Serine/threonine-protein kinase PLK1 (Homo sapiens) (P53350 whole entry, the tested form may be a part): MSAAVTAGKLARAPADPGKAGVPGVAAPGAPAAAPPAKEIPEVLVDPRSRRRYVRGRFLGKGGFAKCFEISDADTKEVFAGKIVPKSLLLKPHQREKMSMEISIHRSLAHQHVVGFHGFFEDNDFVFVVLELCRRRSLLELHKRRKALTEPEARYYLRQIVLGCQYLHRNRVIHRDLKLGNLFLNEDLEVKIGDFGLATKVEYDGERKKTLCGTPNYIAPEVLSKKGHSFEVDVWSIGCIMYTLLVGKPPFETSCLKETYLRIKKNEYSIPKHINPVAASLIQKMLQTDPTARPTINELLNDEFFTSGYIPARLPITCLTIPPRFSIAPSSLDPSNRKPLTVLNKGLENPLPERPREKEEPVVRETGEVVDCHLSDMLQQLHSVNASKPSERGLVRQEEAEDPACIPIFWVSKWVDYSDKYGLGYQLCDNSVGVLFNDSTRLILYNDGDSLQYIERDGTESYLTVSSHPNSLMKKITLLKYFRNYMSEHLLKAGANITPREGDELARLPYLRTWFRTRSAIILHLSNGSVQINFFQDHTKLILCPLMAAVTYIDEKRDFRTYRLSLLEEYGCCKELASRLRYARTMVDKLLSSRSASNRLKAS

Turning to `COc1ccc(-c2ccc3c(N4CCOCC4)nc(N4C[C@@H](C)O[C@@H](C)C4)nc3n2)cc1CO` [Ku-0063794], the Activity in experiment [1] turned out to be 96%; in experiment [2], 86%; in experiment [5] it was 90%; in [6], 109%; in experiment [7], 76%; in experiment [8], 72%. Further, the Activity came out at 87% in experiment [9]; 101% in experiment [12]; 104% in experiment [13]; 87% in [15]; 83% in [16]; 100% in [17]. For the same compound, the Activity came to 115% in experiment [18] and 93% in experiment [19]. Further, the inhibition result in [3], in experiment [4] and in experiment [11] was “Dose-Dependent Effect” in each case. The inhibition result in [10] was “inactive”. Further, in [14], the inhibition entry was “Active”.

The values are drawn from ChEMBL document CHEMBL5678799 (Biochem J, 2009).
